High-throughput results from PubChem.
Most compounds without a hit are left out; they make up all but 3.6% or so of the library.
HSF1 activator – increases HSF-1 driven luciferase reporter signal; activation, % at 9 µM; AID 504408; 300,000 tested, 1.7% active; NIH3T3-HGL HSF-1 luciferase reporter, MG132, 8 h; 100% = twice DMSO control signal;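 active means mean replicate activation of at least 50% with a set share of replicates each reaching 50%; inconclusive means only one of those two conditions met; inactive means mean below 50% and too few replicates reaching it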;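 further: 0% = median of the neutral control wells and 100% = twice that signal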
MITF TRPM1 HTS – MITF TRPM1 promoter activation in melanoma cells; SK-MEL-5 TRPM1-promoter luciferase, 24 h; % of positive control, neutral wells = 0; activation, % at 12.5 µM; 300,000 tested, 0.75% active; AID 588334;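 active means mean activation of at least 80% with every replicate also reaching 80%; inconclusive means mean reaches 80% but some replicate falls short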;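 further: 0% = neutral control wells and 100% = parthenolide positive control wells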
Wnt bcat act – activators of Wnt/beta-catenin signaling. Wnt/beta-catenin reporter cell assay, activator, plate reader. activation, % at 9.35 µM. 300,000 tested, 1.2% active; in the data active means activation above about 30%, passing the limit was not always enough; inconclusive means no clear call, values can overlap the other calls;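 further: 0% = neutral control wells and 100% = positive control wells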
SR-BI DiI-HDL act – activators of SR-BI mediated HDL lipid uptake. activation, % at 12.5 µM. 320,000 tested, 0.096% active. CHO ldlA[mSR-BI] cells, DiI-HDL uptake fluorescence, 3 h; 100 = double the neutral-control signal;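 active means mean replicate activation of at least 60% and every replicate at or above 60%; inconclusive means mean or all-replicate condition met, but not both; inactive means mean below 60% and not all replicates reaching 60%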;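 further: 0% = median plate neutral-control signal and 100% = twice that signal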
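Test system: SR-BI-overexpressing, LDLR-lacking CHO cells; Also added: labelled HDL, 10 µg/mL; Measured by: bottom-read cell fluorescence after medium removal, ex 550/em 595 nm; Timing: 3 h uptake period with compound, 37 °C; Buffer or medium: F12, 0.5% BSA, 25 mM HEPES; Doses: single compound concentration, delivered by pin transfer.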
SR-BI DiI inh – blocks mouse SR-BI lipid uptake from DiI-HDL; Q61009; ldlA[mSR-BI] CHO cells, DiI-HDL uptake fluorescence, 3 h; inhibition, % at 12.5 µM; 320,000 tested, 0.96% active;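 active means mean replicate inhibition of at least 70% and a set share of replicates each scoring 70 or more; inconclusive means meets just one of the two criteria; inactive means fails both criteria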;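 further: 0% = median of neutral control wells and 100% = median of positive control wells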
Target sequence (Q61009 whole entry, looked up): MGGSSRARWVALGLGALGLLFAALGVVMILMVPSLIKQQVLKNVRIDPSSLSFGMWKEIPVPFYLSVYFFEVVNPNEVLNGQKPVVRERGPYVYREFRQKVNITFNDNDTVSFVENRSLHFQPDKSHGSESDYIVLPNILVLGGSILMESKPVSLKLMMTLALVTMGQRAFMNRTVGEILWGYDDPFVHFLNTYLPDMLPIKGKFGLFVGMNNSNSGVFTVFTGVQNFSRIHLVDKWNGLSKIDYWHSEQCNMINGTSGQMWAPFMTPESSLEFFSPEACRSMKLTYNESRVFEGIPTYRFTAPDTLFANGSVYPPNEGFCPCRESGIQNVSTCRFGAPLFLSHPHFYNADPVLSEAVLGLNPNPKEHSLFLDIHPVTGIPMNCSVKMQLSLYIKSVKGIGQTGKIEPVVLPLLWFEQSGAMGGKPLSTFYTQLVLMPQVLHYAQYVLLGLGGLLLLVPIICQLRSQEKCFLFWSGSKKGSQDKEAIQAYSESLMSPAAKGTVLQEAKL
Starred values were filed as active, the others as inactive; ? = inconclusive; nt = not tested or not shown.

SMILES	HSF1 activator	MITF TRPM1 HTS	Wnt bcat act	SR-BI DiI-HDL act	SR-BI DiI inh
CNC(=O)COc1coc(CN2CCN(C(=O)c3ccco3)CC2)cc1=O	0	-2	35*	6	-6
Cc1cccc2nc(COc3ccc(-c4ccccc4)cc3)cn12	65*	nt	nt	nt	nt
Cn1c(NC(=O)/C=C/c2ccccc2)cc(=O)n(C)c1=O	29	1	61*	16	-16
CC1(Cc2cccc(C(F)(F)F)c2)C(=O)Nc2ccc(-c3ccc(F)c(Cl)c3)cc21 (configuration not stated)	nt	nt	-1	nt	nt
C/C(=N\OC(=O)c1ccc(F)cc1)c1sc(-c2ccc(Cl)cc2)nc1C	42	72	51*	26	-26
O=C1NC(=O)C2C3OC(C(Br)C3Br)C12 (configuration not stated)	nt	nt	-1	nt	nt
COc1ccccc1N1CCN(C(=O)CSc2nc3ccccc3o2)CC1	14	20	nt	-24	24
C[C@H](CO)N1C[C@H](C)[C@H](CN(C)Cc2ccccc2)Oc2ncc(Br)cc2C1=O	nt	nt	0	nt	nt
CCc1nc2ccc(C(=O)N3CCN(S(=O)(=O)CC)CC3)cn2c1N(CC)C(=O)NCCc1ccccc1	nt	nt	0	nt	nt
CC(C)S(=O)(=O)c1cnc(N2CCOCC2)nc1N	-4	nt	40*	-7	7
CCCCN1C(=O)C(CC(=O)NCc2cccc3ccccc23)CC(C(=O)N(C)C)=C1C (configuration not stated)	nt	nt	-1	nt	nt
O=C(OCc1c(-c2ccccc2)ncc2ccccc12)N1CCOCC1	nt	101*	37*	12	-12
Cc1nnnn1/C(=C\c1ccccc1)C(=O)OCC(=O)Nc1ccc(Cl)cc1F	334*	-50	-7	28	-28
Cc1ccsc1/C=N/Nc1ncnc2nc[nH]c12	12	58	15	17	-17
C=CCNC(=S)Nc1sc2c(c1C(=O)OCC)CCN(C(=O)OCC)C2	61*	6	nt	-27	27
COC(=O)C1=C(C)N(Cc2ccc(C(F)(F)F)cc2)C(=NCc2ccc3c(c2)OCO3)NC1c1ccccc1C(F)(F)F (configuration not stated)	nt	nt	-10	nt	nt
O=C(O)CCC1(CCC(=O)O)CCCC(CCC(=O)O)(CCC(=O)O)C1=O	nt	-5	-4	61*	-61
COc1ccc(NC(=O)CN2CCc3ccccc3C2)cc1	nt	4	-1	12	-12
Cc1ccc(C(=O)Nc2cccc(C(F)(F)F)c2)cc1NC(=O)c1csc(-c2ccncc2)n1	-32	7	nt	-84	84*
COc1cc2sc3cc(NCC[C@@H]4CCCN4C)ccc3c(=O)c2cc1OC	nt	97*	21	-63	63
COc1cccc(COc2ncnc3sccc23)c1	1	-1	0	16	-16
Cc1c(C(=O)/C=C/c2cccs2)oc2ccc(F)cc12	106*	23	nt	-14	14
CCOc1ccc(N/C(C)=C/C(=O)c2ccc3c(c2)OCCO3)cc1	3	61	47*	7	-7
O=C(Nc1ccc(-c2csc(Nc3ccccc3)n2)cc1)c1cc([N+](=O)[O-])cc(C(F)(F)F)c1	22	-6	-6	-96	96*
O=C(C[C@H]1C[C@@H]2c3cc(NC(=O)Nc4ccccc4)ccc3O[C@@H]2[C@@H](CO)O1)NCC1CC1	nt	nt	-3	nt	nt
SMILES	HSF1 activator	MITF TRPM1 HTS	Wnt bcat act	SR-BI DiI-HDL act	SR-BI DiI inh
Cc1cccc(NC(=O)c2cccc(S(=O)(=O)N(C)C3CCCCC3)c2)n1	nt	nt	-1	nt	nt
CC(C)CC(=O)NCC(C)NC(=O)CC(C)C (configuration not stated)	8	-3	-8	73*	-73
c1ccc(Nc2ccnc(Nc3ccccc3)n2)cc1	46	65	71*	14	-14
Cc1ccc(NC(=O)COc2ccc(Br)cc2CO)cc1	21	65	nt	6	-6
CCC(=O)Nc1cccc(-c2ccc(N3CCN(C)CC3)nn2)c1	17	85*	nt	22	-22
CCCNC(=O)C1(C)CCN(C(=O)COc2ccc(C(C)(C)C)cc2)C1 (configuration not stated)	nt	nt	19	nt	nt
Oc1ccccc1/C=N/N1CCN(c2ccccn2)CC1	-13	71	38*	nt	nt
Cc1ccc(C(=O)OCC(=O)Nc2ccccc2)cc1NC(=O)c1ccco1	9	24	14	8	-8
COc1cccc(-c2cc(C(=O)NC3CCCCC3)no2)c1	24	115*	4	3	-3
C[C@H](NS(=O)(=O)c1ccc(Cl)cc1)C(=O)OCC(=O)NCCc1ccc(S(N)(=O)=O)cc1	nt	-9	-1	-8	8
Cc1nn(-c2ccccc2)c(C)c1/C=N/NC(=O)CSc1nc2ccccc2c(=O)n1-c1ccc(Br)cc1	-18	7	-1	-74	74*
CCOC(=O)[C@]12CCCC=C1N(Cc1ccc(Cl)cc1Cl)C(=O)[C@H](CC(=O)N1CCN(C(=O)c3ccco3)CC1)C2	nt	nt	-3	nt	nt
S=C1Nc2ccccc2CS1	nt	nt	-7	nt	nt
Cc1ccc(NC(=O)c2ccc(Cn3cc(Br)cn3)o2)cc1	226*	-2	3	-4	4
CCCN1C(=O)/C(=C\C=C2/Sc3ccccc3N2CCO)SC1=S	-4	-11	-18	-12	12
Cc1cnc(NC(=O)c2cc3c(C)nn(-c4ccccc4)c3s2)s1	0	-1	-3	-76	76*
CCOc1ccc(-c2nnc(-c3ccncc3)o2)cc1	52*	23	nt	nt	-4
CC1C(=O)N(Cc2cn(Cc3ccco3)nn2)CCS(=O)(=O)N1Cc1ccc(-c2ccc(Cl)cc2)cc1 (configuration not stated)	nt	nt	-2	nt	nt
OCC1(Cc2cccc(C(F)(F)F)c2)CCN(Cc2cc3ccccc3o2)CC1	89*	-6	0	5	-5
O=C(Nc1ccccc1F)C(=Cc1sc(N2CCOCC2)nc1-c1ccccc1)C(=O)Nc1ccccc1F	64*	4	-6	-10	10
CCOc1ccc2[nH]c(=O)c(CN(Cc3ccc(F)cc3)C(=O)c3ccco3)cc2c1	75*	-25	nt	-17	17
O=C(Nc1cccc(Oc2ccccc2)c1)C1Cc2c(-c3ccccc3)ccnc2O1 (configuration not stated)	nt	nt	-1	nt	nt
